Assay results as given in ChEMBL document CHEMBL4699614, “Design, synthesis and biological evaluation of novel osthole-based derivatives as potential neuroprotective agents” (Bioorg Med Chem Lett, 2020).
Calls of active or inactive are those of the source.

Legend:
SH-SY5Y [1] = assay: Neuroprotection against H202-induced oxidative stress in human SH-SY5Y cells assessed as increase in cell viability at 10 uM by MTT assay; format: functional
Procedure, shortened: (§1)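 SH-SY5Y cells were given one of two insults: H2O2-induced oxidative stress, with cell viability read by MTT, or oxygen glucose deprivation (OGD)-induced cell damage. Compounds were tested at 10 µM, and the result is expressed as percent neuroprotection.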

SH-SY5Y [2] = assay: Neuroprotective activity against oxygen-glucose deprivation-induced toxicity in human SH-SY5Y cells assessed as increase in cell viability at 10 uM by MTT assay; format: functional; procedure, shortened: as §1
SH-SY5Y [3] = assay: Neuroprotection against H202-induced oxidative stress in human SH-SY5Y cells assessed as increase in cell viability at 1 mM by MTT assay; format: functional
SH-SY5Y [4] = assay: Neuroprotective activity against oxygen-glucose deprivation-induced toxicity in human SH-SY5Y cells assessed as increase in cell viability at 1 mM by MTT assay; format: functional
RAW264.7 = assay: Inhibition of LPS-induced NO production in mouse RAW264.7 cells assessed as NO production activity at 10 uM by Griess reagent based assay; format: functional
SH-SY5Y [5] = assay: Neuroprotection against oxygen-glucose deprivation-induced toxicity in human SH-SY5Y cells assessed as cytoprotection by MTT assay; format: functional, cell-based
Procedure, shortened: (§2)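 SH-SY5Y cells were exposed to H2O2 or to oxygen glucose deprivation (OGD) cytotoxicity. EC50 was defined as the concentration giving 50% protective effect relative to the control group. Values are averages of three independent experiments, given as mean ± SEM.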

SH-SY5Y [6] = assay: Neuroprotection against H202-induced toxicity in human SH-SY5Y cells assessed as cytoprotection by MTT assay; format: functional, cell-based; procedure, shortened: as §2
SH-SY5Y [7] = assay: Neuroprotective activity against human SH-SY5Y cells assessed as Abeta42-induced cytotoxicity at 10 uM by MTT assay; format: functional
SH-SY5Y [8] = assay: Neuroprotective activity against human SH-SY5Y cells assessed as Abeta42-induced cytotoxicity at 1 uM by MTT assay; format: functional
SH-SY5Y [9] = assay: Neuroprotective activity against human SH-SY5Y cells assessed as Abeta42-induced cytotoxicity at 30 uM by MTT assay; format: functional

SMILES | Activity (SH-SY5Y [1]) [%] | Activity (SH-SY5Y [2]) [%] | Residual NO production (RAW264.7) [%] | EC50 (SH-SY5Y [5]) [µM] | EC50 (SH-SY5Y [6]) [µM] | also measured
CC(C)=CCc1c(OCC(=O)Nc2ccc(N3CCNCC3)cn2)ccc2ccc(=O)oc12 | 44.5 | 49.4 | – | – | – | –
CC(C)=CCc1c(OCC(=O)Nc2ccc(N3CCCCC3)cn2)ccc2ccc(=O)oc12 | 32.7 | 16.8 | – | – | – | –
CC(C)=CCc1c(OCC(=O)Nc2ccc(N3CCNCC3)cc2)ccc2ccc(=O)oc12 | 22.5 | 8.4 | – | – | – | –
CC(C)=CCc1c(OCC(=O)Nc2ccc(N3CCOCC3)cc2)ccc2ccc(=O)oc12 | 39.5 | 13.2 | – | – | – | –
CC(=O)N[C@@H](CS)C(=O)O [ACETYLCYSTEINE] | – | – | – | – | – | Activity (SH-SY5Y [3]): 37.1%; Activity (SH-SY5Y [4]): 84.3%
CC(C)=CCc1c(OCC(=O)Nc2ccc(N3CCOCC3)cn2)ccc2ccc(=O)oc12 | 43.5 | 51.4 | 80.3 | 9.05 | 16.6 | –
CCN1CCN(C(=O)COc2ccc3ccc(=O)oc3c2CC=C(C)C)CC1 | 33.7 | 48 | 72.3 | 12.5 | 29.8 | –
CC(C)=CCc1c(OC(=O)NC2CCCCC2)ccc2ccc(=O)oc12 | 13 | – | – | – | – | –
CC(C)(O)C1Cc2c(ccc3cc(-c4ccc(F)cc4)c(=O)oc23)O1 (stereo not drawn) | 21.3 | 23.5 | – | – | – | –
CC(C)=CCc1c(OCC(=O)Nc2ccc(N3CCCC3)cn2)ccc2ccc(=O)oc12 | 45.2 | 58.2 | – | – | – | –
CC(C)=CCc1c(OCC(=O)Nc2ccc(N3CCCCC3)cc2)ccc2ccc(=O)oc12 | 12.5 | – | – | – | – | –
CC(C)(O)C1Cc2c(ccc3cc(-c4ccccc4)c(=O)oc23)O1 (stereo not drawn) | 19.7 | 23.2 | – | – | – | –
COc1cccc(-c2cc3ccc4c(c3oc2=O)CC(C(C)(C)O)O4)c1 (stereo not drawn) | 31 | 42.8 | 73.3 | 13.3 | 30.4 | –
COc1ccc(CNC(=O)Oc2ccc3ccc(=O)oc3c2CC=C(C)C)cc1 | 28.7 | 35 | 77.4 | 23.3 | > 100 | –
CC(C)(O)C1Cc2c(ccc3cc(-c4cccc(F)c4)c(=O)oc23)O1 (stereo not drawn) | 29 | 41.2 | 106.2 | 18.8 | 75.9 | –
CC(C)=CCc1c(OCC(=O)N2CCCC2)ccc2ccc(=O)oc12 | 28 | 43.6 | 75.4 | 15.3 | 67.3 | –
CC(C)=CCc1c(OCC(=O)N2CCOCC2)ccc2ccc(=O)oc12 | 31.5 | 23.2 | 74.1 | > 100 | 27.5 | –
CC(C)=CCc1c(OCC(=O)N2CCCCC2)ccc2ccc(=O)oc12 | 5.5 | – | – | – | – | –
CC(C)=CCc1c(OCC(=O)N2CCNCC2)ccc2ccc(=O)oc12 | 29.2 | 28.2 | – | – | – | –
CC(C)(O)C1Cc2c(ccc3cc(-c4ccccc4F)c(=O)oc23)O1 (stereo not drawn) | 36.5 | 37.2 | 85.2 | 40.1 | 32.3 | –
CC(C)=CCc1c(OCC(=O)Nc2ccc(N3CCCC3)cc2)ccc2ccc(=O)oc12 | 47.7 | 63.4 | 50.4 | 5.62 | 11.9 | inhibition at 10 µM (SH-SY5Y [7]): 46.3%; inhibition at 1 µM (SH-SY5Y [8]): 47.8%
CC(C)=CCc1c(OCC(=O)N2CCN(C(=O)OC(C)(C)C)CC2)ccc2ccc(=O)oc12 | 45.7 | 64.6 | 62.8 | 3.27 | 10.3 | inhibition at 10 µM (SH-SY5Y [7]): 61.4%; inhibition at 1 µM (SH-SY5Y [8]): 55.2%
COc1ccc2ccc(=O)oc2c1CC=C(C)C [OSTHOLE] | – | 28.6 | 85.6 | 26.4 | 33.3 | Activity (SH-SY5Y [9]): 37.1%; Activity (SH-SY5Y [8]): inactive
COc1ccc2c(c1)c(CC(=O)O)c(C)n2C(=O)c1ccc(Cl)cc1 [INDOMETHACIN] | – | – | 53.2 | – | – | –
Cc1ccc(-c2cc3ccc4c(c3oc2=O)CC(C(C)(C)O)O4)cc1 (stereo not drawn) | 18.2 | – | – | – | – | –
